Test results published in ChEMBL document CHEMBL3046176, “Synthesis, crystal structure, and biological activities of 2-cyanoacrylates containing furan or tetrahydrofuran moieties” (2007).

How the values were obtained:
Format in all cases: functional
[1] = test system: Tobacco mosaic virus; test: Antiviral activity against Tobacco mosaic virus (TMV) inoculated in fresh tobacco leaf at 100 mg/L by half-leaf method
Procedure, shortened: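 Half-leaf method on tobacco leaves at the 5-6 growth stage. Leaves were inoculated with TMV by juice-leaf rubbing at 5.88 × 10-2 µg/mL and cut along the main vein. One half was immersed in test solution and the other in double distilled water for 20 min, then cultured at 25 °C for 72 h, in triplicate. Inhibition = 100(CK − A)/CK, from average lesion counts.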

[2] = test system: Cladosporium cucumerinum; test: Antifungal activity against Cladosporium cucumerinum assessed as inhibition of mycelium growth at 50 mg/L at 26 degC measured after 72 hr
Procedure, shortened: (§1)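 Mycelium growth assay on agar. 1 mL test solution (50 mg/L) was poured into a 9 cm plate with 9 mL agar medium. Controls used sterile water in its place. A 4 mm plug from the margin of an actively growing colony was placed in the centre and incubated at 26 °C. Hyphal diameter was measured over 72 h, in triplicate. Inhibition % = (control diameter − treated diameter)/control diameter.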

[3] = test system: Mycosphaerella arachidis; test: Antifungal activity against Mycosphaerella arachidis assessed as inhibition of mycelium growth at 50 mg/L at 26 degC measured after 72 hr; procedure, shortened: as §1
[4] = test system: Botryosphaeria berengeriana; test: Antifungal activity against Botryosphaeria berengeriana assessed as inhibition of mycelium growth at 50 mg/L at 26 degC measured after 72 hr; procedure, shortened: as §1
[5] = test system: Alternaria solani; test: Antifungal activity against Alternaria solani assessed as inhibition of mycelium growth at 50 mg/L at 26 degC measured after 72 hr; procedure, shortened: as §1
[6] = test system: Fusarium graminearum; test: Antifungal activity against Fusarium graminearum assessed as inhibition of mycelium growth at 50 mg/L at 26 degC measured after 72 hr
Procedure, shortened: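 Mycelium growth test on agar plates: 1 mL test solution (50 mg/L) mixed with 9 mL agar medium; sterile water in place of test solution for controls. 4 mm inocula cut from margins of actively growing colonies, placed at plate centre, incubated at 26 °C; mycelium diameter measured over 72 h. Inhibition % from mean hyphal diameter against control. Triplicate.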

[7] = test system: Cucumis sativus; test: Plant growth regulatory activity in Cucumis sativus (cucumber) seed assessed as number of root at 10 mg/L at 26 degC measured after 5 days
Procedure, shortened: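 Cucumber seeds were incubated at 26 °C in the dark for 72 h, then 10 cotyledons were excised and treated. Incubation continued at 26 °C in the dark for 5 days. Roots were counted, with water-only controls, in triplicate.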

[8] = test system: Digitaria sanguinalis; test: Herbicidal activity against hairy crabgrass Digitaria sanguinalis (hairy crabgrass) assessed as herbicidal damage at 1.5 kg/ha measured after preemergence treatment; settings: pre-emergence
Procedure, shortened: (§2)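 Seeds were sown in 6 cm boxes of artificial mixed soil, covered with plastic film until emergence, and grown in a greenhouse. Sprays were applied right after sowing (preemergence) or after the first true leaf expanded (postemergence). Controls received the same amount of water/DMF/Tween 20. Above-ground fresh weight was taken 10 days after treatment, in triplicate, as % damage versus control.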

[9] = test system: Medicago sativa; test: Herbicidal activity against Medicago sativa (alfalfa) assessed as herbicidal damage at 1.5 kg/ha measured after preemergence treatment; settings: pre-emergence; procedure, shortened: as §2
[10] = test system: Amaranthus retroflexus; test: Herbicidal activity against Amaranthus retroflexus assessed as herbicidal damage at 1.5 kg/ha measured after preemergence treatment; settings: pre-emergence; procedure, shortened: as §2
[11] = test system: Brassica napus; test: Herbicidal activity against rape Brassica napus (oilseed rape) assessed as herbicidal damage at 1.5 kg/ha measured after preemergence treatment; settings: pre-emergence; procedure, shortened: as §2
[12] = test system: Digitaria sanguinalis; test: Herbicidal activity against hairy crabgrass Digitaria sanguinalis (hairy crabgrass) assessed as herbicidal damage at 1.5 kg/ha measured after postemergence treatment; settings: post-emergence; procedure, shortened: as §2
[13] = test system: Medicago sativa; test: Herbicidal activity against Medicago sativa (alfalfa) assessed as herbicidal damage at 1.5 kg/ha measured after postemergence treatment; settings: post-emergence; procedure, shortened: as §2
[14] = test system: Amaranthus retroflexus; test: Herbicidal activity against Amaranthus retroflexus assessed as herbicidal damage at 1.5 kg/ha measured after postemergence treatment; settings: post-emergence; procedure, shortened: as §2
[15] = test system: Brassica napus; test: Herbicidal activity against rape Brassica napus (oilseed rape) assessed as herbicidal damage at 1.5 kg/ha measured after postemergence treatment; settings: post-emergence; procedure, shortened: as §2

| SMILES | Activity [1] [%] | inhibition at 50 µg/mL [2] [%] | inhibition at 50 µg/mL [3] [%] | inhibition at 50 µg/mL [4] [%] | inhibition at 50 µg/mL [5] [%] | inhibition at 50 µg/mL [6] [%] | Activity [7] [%] | inhibition at 1500 g/ha [8] [%] | inhibition at 1500 g/ha [9] [%] | inhibition at 1500 g/ha [10] [%] | inhibition at 1500 g/ha [11] [%] | inhibition at 1500 g/ha [12] [%] | inhibition at 1500 g/ha [13] [%] | inhibition at 1500 g/ha [14] [%] | inhibition at 1500 g/ha [15] [%] |
| --- | --- | --- | --- | --- | --- | --- | --- | --- | --- | --- | --- | --- | --- | --- | --- |
| CCOCCOC(=O)/C(C#N)=C(\NCC1CCCO1)C(C)C (stereo not given) | 7.2 | 0 | 28.6 | 18.2 | 14.3 | 33.3 | 32.5 | 40 | 20.3 | 3.2 | 80 | 100 | 60.5 | 100 | 97.2 |
| CCOCCOC(=O)/C(C#N)=C(/C)NCC1CCCO1 (stereo not given) | 7.5 | 13.2 | 44.6 | 9.1 | 0 | 10 | -6.6 | 5.7 | 11.3 | 0 | 8.5 | 7.1 | 28.7 | 36.4 | 57.9 |
| CCOCCOC(=O)/C(C#N)=C(/CC)NCC1CCCO1 (stereo not given) | 13.2 | 15.8 | 37.5 | 22.7 | 10.7 | 20 | 2.4 | 0 | 3 | 8.4 | 7.4 | 0 | 22.2 | 46.1 | 63.7 |
| CCC/C(NCC1CCCO1)=C(\C#N)C(=O)OCCOCC (stereo not given) | 0 | 10.5 | 32.1 | 4.5 | 0 | 23.3 | 8.4 | 0 | 15 | 0 | 0 | 0 | 19.2 | 16.4 | 36.3 |
| CCOCCOC(=O)/C(C#N)=C(/CC)NCc1ccco1 | 13.3 | 21.1 | 35.7 | 27.3 | 0 | 20 | 11.4 | 12.1 | 0 | 9.5 | 16.3 | 27.3 | 35.9 | 22.6 | 47.9 |
| CCOCCOC(=O)/C(C#N)=C(\NCc1ccco1)C(C)C | 0 | 13.2 | 37.5 | 22.7 | 17.9 | 23.3 | 2.4 | 37.8 | 4.5 | 6.3 | 3.3 | 0 | 26.3 | 41.9 | 56.3 |
